Results as given in ChEMBL document CHEMBL2021912, “Synthesis, cytotoxicity and apoptosis of cyclotriphosphazene compounds as anti-cancer agents” (Eur J Med Chem, 2012).
Calls of active or inactive are those of the source. No cut-off for these calls is given here.

Tests used:
Pseudomonas aeruginosa = assay: Antibacterial activity against Pseudomonas aeruginosa ATCC 27853 after 18 to 24 hrs by broth microdilution method; assay type: functional; details: read-out: ID50 (the source's name)
Escherichia coli = assay: Antibacterial activity against Escherichia coli ATCC 35218 after 18 to 24 hrs by broth microdilution method; assay type: functional; details: read-out: ID50 (the source's name)
Staphylococcus aureus = assay: Antibacterial activity against Staphylococcus aureus ATCC 25923 after 18 to 24 hrs by broth microdilution method; assay type: functional; details: read-out: ID50 (the source's name)
Candida albicans = assay: Antifungal activity against Candida albicans ATCC 10231 after 48 hrs by broth microdilution method; assay type: functional; details: ATCC 10231, 48 h, read-out: ID50 (the source's name)
HT-29 [1] = assay: Cytotoxicity against human HT-29 cells after 24 hrs at 37 degC by MTT assay; assay type: functional; details: for IC50: HT-29, 24 h, read-out: ID50 (the source's name)
In short: (§1)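 Vero and HT-29 grown in DMEM/10% FBS, Hep2 in EMEM/10% FBS; seeded at 2 × 10^4 (Vero, Hep2) or 3 × 10^4 (HT-29) cells/mL; exposed 24 h to 0.2–50 µg/mL compound, final DMSO 1%; MTT 1 mg/mL 2 h at 37 °C, formazan in DMSO, OD 540 nm; % of DMSO control; ID50 by probit; triplicate wells, three repeats.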

HEp-2 [2] = assay: Cytotoxicity against human Hep2 cells after 24 hrs at 37 degC by MTT assay; assay type: functional; details: for IC50: HEp-2, 24 h, read-out: ID50 (the source's name); in short: as §1
[3] = (§2) Cytotoxicity against african green monkey Vero cells after 24 hrs at 37 degC by MTT assay; assay type: cell-based; details: chlorocebus sabaeus, Vero cells; read-out: ID50; in short: as §1
HEp-2 [4] = assay: Induction of apoptosis in human Hep2 cells assessed as viable cell level after 24 hrs by annexin V-FITC and propidium iodide staining based flow cytometry; assay type: functional
In short: (§3)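 Hep2 seeded at 2-3 × 10^6 per flask, treated 24 h at several concentrations; cisplatin 200 µM positive control; cells in HEPES pH 7.4/NaCl/CaCl2 buffer stained with annexin V-FITC 100 ng/mL and PI 0.1 µg/mL, 15 min room temperature, dark; flow cytometry quadrants; three experiments in duplicate.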

HEp-2 [5] = assay: Induction of apoptosis in human Hep2 cells assessed as early apoptotic cells level after 24 hrs by annexin V-FITC and propidium iodide staining based flow cytometry; assay type: functional; in short: as §3
HEp-2 [6] = assay: Induction of apoptosis in human Hep2 cells assessed as late apoptotic cells level after 24 hrs by annexin V-FITC and propidium iodide staining based flow cytometry; assay type: functional; in short: as §3
HEp-2 [7] = assay: Induction of apoptosis in human Hep2 cells assessed as necrotic cells level after 24 hrs by annexin V-FITC and propidium iodide staining based flow cytometry; assay type: functional; in short: as §3
HT-29 [8] = assay: Induction of apoptosis in human HT-29 cells assessed as early apoptotic cells level after 24 hrs by annexin V-FITC and propidium iodide staining based flow cytometry; assay type: functional
In short: as §3, with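 “HT-29” for “Hep2”, “flask in 10% FBS-DMEM,” for “flask,”, “etoposide (12.5–50 µg/mL)” for “cisplatin 200 µM”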

HT-29 [9] = assay: Induction of apoptosis in human HT-29 cells assessed as late apoptotic cells level after 24 hrs by annexin V-FITC and propidium iodide staining based flow cytometry; assay type: functional
In short: as §3, with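 “HT-29” for “Hep2”, “flask in 10% FBS-DMEM,” for “flask,”, “etoposide (12.5–50 µg/mL)” for “cisplatin 200 µM”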

HT-29 [10] = assay: Induction of apoptosis in human HT-29 cells assessed as necrotic cells level after 24 hrs by annexin V-FITC and propidium iodide staining based flow cytometry; assay type: functional
In short: as §3, with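 “HT-29” for “Hep2”, “flask in 10% FBS-DMEM,” for “flask,”, “etoposide (12.5–50 µg/mL)” for “cisplatin 200 µM”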

HT-29 [11] = assay: Induction of apoptosis in human HT-29 cells assessed as viable cell level after 24 hrs by annexin V-FITC and propidium iodide staining based flow cytometry; assay type: functional
In short: as §3, with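 “HT-29” for “Hep2”, “flask in 10% FBS-DMEM,” for “flask,”, “etoposide (12.5–50 µg/mL)” for “cisplatin 200 µM”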

Vero = assay: as §2; assay type: cell-based; details: chlorocebus sabaeus, vero, 24 h; in short: as §1

Row | Structure (SMILES) | IC50 (Pseudomonas aeruginosa) [µg/mL] | IC50 (Escherichia coli) [µg/mL] | IC50 (Staphylococcus aureus) [µg/mL] | IC50 (Candida albicans) [µg/mL] | ID50 (HT-29 [1]) | IC50 (HEp-2 [2]) [µM] | CC50 at 24 h [3] [µM] | Activity (HEp-2 [4]) [%] | Activity (HEp-2 [5]) [%] | Activity (HEp-2 [6]) [%] | Activity (HEp-2 [7]) [%] | Activity (HT-29 [8]) [%] | Activity (HT-29 [9]) [%] | Activity (HT-29 [10]) [%] | IC50 (HT-29 [1]) [µM] | ID50 (HEp-2 [2]) | Activity (HT-29 [11]) [%] | ID50 (Vero)
1 | FC1(F)COP2(Cl)=NP(Cl)(=NP3(=N2)NCCCN3CCCCN2CCCNP23=NP2(Cl)=NP(Cl)(=N3)OCC(F)(F)C(F)(F)CO2)OCC1(F)F (stereo unspecified) | > 250 | > 250 | > 250 | > 250 | inactive | 2.63 | 1.61 | – | – | – | – | – | – | – | – | – | – | –
2 | CC1(C)COP2(=NP34=NP5(=N2)NCCCN5CCCCN3CCCN4)OC1 (stereo unspecified) | > 250 | > 250 | > 250 | > 250 | inactive | 3.23 | 5.88 | 19.39 | 77.29 | 3.32 | 0 | – | – | – | – | – | – | –
3 | c1ccc(NP2(Nc3ccccc3)=NP34=NP5(=N2)NCCCN5CCCCN3CCCN4)cc1 (stereo unspecified) | > 250 | > 250 | > 250 | > 250 | – | – | 6.55 | – | – | – | – | 80.1 | 0.35 | 1.35 | 4.58 | inactive | 18.2 | –
4 | ClP1(Cl)=NP2(=NP(Sc3ccccc3)(Sc3ccccc3)=N1)NCCCN2CCCCN1CCCNP12=NP(Sc1ccccc1)(Sc1ccccc1)=NP(Cl)(Cl)=N2 (stereo unspecified) | > 250 | > 250 | > 250 | > 250 | – | – | 3.35 | – | – | – | – | – | – | – | 1.96 | inactive | – | –
5 | ClP1(Cl)=NP2(=NP(Nc3ccccc3)(Nc3ccccc3)=N1)NCCCN2CCCCN1CCCNP12=NP(Nc1ccccc1)(Nc1ccccc1)=NP(Cl)(Cl)=N2 (stereo unspecified) | > 250 | > 250 | > 250 | > 250 | inactive | – | – | – | – | – | – | – | – | – | – | inactive | – | Non-toxic
6 | FC1(F)COP2(=NP(Cl)(Cl)=NP3(=N2)NCCCN3CCCCN2CCCNP23=NP(Cl)(Cl)=NP2(=N3)OCC(F)(F)C(F)(F)CO2)OCC1(F)F (stereo unspecified) | > 250 | > 250 | > 250 | > 250 | – | – | 1.31 | – | – | – | – | 81.42 | 0.53 | 0.8 | 2.33 | inactive | 17.25 | –
7 | FC1(F)COP2(=NP34=NP5(=N2)NCCCN5CCCCN3CCCN4)OCC1(F)F (stereo unspecified) | > 250 | > 250 | > 250 | > 250 | inactive | 3.39 | 5.41 | 32.78 | 60.78 | 5.34 | 1.1 | – | – | – | – | – | – | –
8 | CC1(C)COP2(=NP(Cl)(Cl)=NP3(=N2)NCCCN3CCCCN2CCCNP23=NP2(=NP(Cl)(Cl)=N3)OCC(C)(C)CO2)OC1 (stereo unspecified) | > 250 | > 250 | > 250 | > 250 | – | – | 2.65 | – | – | – | – | 63.78 | 1.97 | 1.41 | 2.75 | inactive | 32.84 | –
